# Experimental data taken from paper PMC6133075 (European Journal of Drug Metabolism and Pharmacokinetics, 2018).
# Values joined by “and” are separate entries in the source; they are usually repeats but may differ in a detail not shown here. Equal values may be shown once. Read-outs that look alike come from different tables or passages of the source.
# What was measured:
# [1] = type: in vitro ADME, rat; conditions: three freeze-thaw cycles, n = 3, range of means over QC levels
# Method in brief: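 Freeze–thaw stability of quality-control samples prepared by spiking drug-free rat plasma and drug-free RBC lysate (from three freeze–thaw cycles) at treosulfan 5.5, 55 and 800 μM and S,S-EBDM 9.4 and 94 μM. Samples were processed like study samples and assayed by HPLC–MS/MS. Stability was taken as the final/initial concentration ratio and reported as the range of means across QC levels.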
# [2] = treosulfan to S,S-EBDM; S,S-EBDM to (2S,3S)-1,2:3,4-diepoxybutane; cited from earlier work
# [3] = rat plasma; cited from earlier work
# [4] = type: in vivo, Wistar rats; conditions: for mean Ke/p (RBC/plasma partition coefficient): mean (± SD) of all 12 rats, 1 and 4 h after i.p. treosulfan 500 mg/kg; for Cp: plasma; for Ce: red blood cells
# Method in brief: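 Wistar rats, 10 weeks old (6 male, 6 female), received a single i.p. bolus of 500 mg/kg in sterile water (10 mL/kg), with ketamine/xylazine anaesthesia. K2EDTA cardiac blood was taken at 1 or 4 h and spun at 3645×g for 5 min at 20 °C. Plasma and RBC were acidified with citric acid; RBC were lysed by three freeze–thaw cycles. HPLC–MS/MS used codeine as internal standard. Ke/p = Ce/Cp.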
# [5] = rat lungs; cited from earlier work
# [6] = individual female rats, 1 h after i.p. bolus treosulfan 500 mg/kg
# [7] = individual female rats, 4 h after i.p. bolus treosulfan 500 mg/kg
# [8] = individual male rats, 1 h after i.p. bolus treosulfan 500 mg/kg
# [9] = individual male rats, 4 h after i.p. bolus treosulfan 500 mg/kg
Stability (final/initial concentration) ([1]; rat RBC lysate),Stability (final/initial concentration) ([1]; rat plasma),mean Ke/p (RBC/plasma partition coefficient) [4],"Cp [4, 6]","Cp [4, 7]","Cp [4, 8]","Cp [4, 9]","Ce [4, 8]","Ce [4, 9]",Structure (SMILES),t1/2 of nonenzymatic epoxidation [2],unbound fraction [3],tissue-to-plasma concentration ratio [5]
86.7–89.8%,88.3–89.4%,0.60 ± 0.09,64 µM and 22 µM,5.6 µM and 6.2 µM,58 µM and 61 µM and 3.6 µM,8.4 µM and 5.5 µM,36 µM and 34 µM and 2.1 µM,6.7 µM and 3.5 µM,"CS(=O)(=O)OC[C@H](O)[C@@H]1CO1 [S,S-EBDM, (2S,3S)-1,2-epoxy-3,4-butanediol 4-methanesulfonate]",3.4 h,≥ 0.94,~0.6
85.8–104.8%,90.7–108.8%,0.74 ± 0.12,1164 µM and 300 µM and 349 µM,113 µM and 83 µM,943 µM and 1189 µM and 28.8 µM,112 µM and 120 µM and 30 µM,704 µM and 779 µM and 24.2 µM,94 µM and 87 µM and 26 µM,CS(=O)(=O)OC[C@H](O)[C@@H](O)COS(C)(=O)=O [Treosulfan],1.5 h,≥ 0.94,about 0.8
